Reference: ChEMBL document CHEMBL5104228, “Mechanistic insight into the repair of C8-linked pyrrolobenzodiazepine monomer-mediated DNA damage” (2022)
Calls of active or inactive are those of the source. No cut-off for these calls is given here.

How the values were obtained:
[1] = Binding affinity to AT-rich 5'-fluoro and 3'-TAMRA tagged 5'-TAT-ATA-TAG-ATA-TTT-TTT-TAT-CTA-TAT-ATA-3' hairpin DNA (unknown origin) assessed as thermal stabilization by measuring change in melting temperature at 1 uM incubated for 3 hrs by FRET analysis
Method in brief: (§1)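 Fluorophore/quencher-tagged hairpin DNA, AT-rich (Sequence 1) or GC-rich (Sequence 2), incubated with compound for 3 h or 24 h, then thermally melted. Melt curves were compared against a DNA-only control for the same sequence. Each reaction was run in triplicate.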

[2] = Binding affinity to GC-rich 5'-fluoro and 3'-TAMRA tagged 5'-TAT-AGG-GAC-AGC-CCT-ATA-3' hairpin DNA (unknown origin) assessed as thermal stabilization by measuring change in melting temperature at 1 uM incubated for 3 hrs by FRET analysis; method in brief: as §1
[3] = Binding affinity to GC-rich 5'-fluoro and 3'-TAMRA tagged 5'-TAT-AGG-GAC-AGC-CCT-ATA-3' hairpin DNA (unknown origin) assessed as thermal stabilization by measuring change in melting temperature at 1 uM incubated for 24 hrs by FRET analysis; method in brief: as §1
[4] = Binding affinity to AT-rich 5'-fluoro and 3'-TAMRA tagged 5'-TAT-ATA-TAG-ATA-TTT-TTT-TAT-CTA-TAT-ATA-3' hairpin DNA(unknown origin) assessed as thermal stabilization by measuring change in melting temperature at 1 uM incubated for 24 hrs by FRET analysis; method in brief: as §1
Caulobacter vibrioides [5] = experiment: Induction of DNA damage in Caulobacter vibrioides assessed as increase in cell death upto 1 ug/ml and measured after 2 days by agar dilution method; format: functional, organism-based; conditions: dose <= 1.0 µg/ml, time 2.0 day, DDE = dose-dependent effect
Caulobacter vibrioides [6] = experiment: Effect on DNA damage repair in Caulobacter vibrioides lacking recN expression and expressing Gam-GFP reporter system assessed as fold increase in double stranded break by measuring Gam localization in cells at 0.5 ug/ml and measured after 2 hrs by fluorescence analysis; conditions: dose 0.5 µg/ml
Caulobacter vibrioides [7] = experiment: Effect on DNA damage repair in Caulobacter vibrioides lacking recO expression assessed as decrease in cell survival rate upto 1 ug/ml and measured after 2 days by agar dilution method; format: functional, organism-based; conditions: dose <= 1.0 µg/ml, time 2.0 day
Caulobacter vibrioides [8] = experiment: Effect on DNA damage repair in Caulobacter vibrioides lacking DnaE2 expression assessed as decrease in cell survival rate upto 1 ug/ml and measured after 2 days by agar dilution method; format: functional, organism-based; conditions: dose <= 1.0 µg/ml, time 2.0 day
Caulobacter vibrioides [9] = experiment: Effect on DNA damage repair in Caulobacter vibrioides lacking recA, lexA and sidA expression assessed as decrease in cell survival rate upto 1 ug/ml and measured after 2 days by agar dilution method; format: functional, organism-based; conditions: dose <= 1.0 µg/ml, time 2.0 day
Caulobacter vibrioides [10] = experiment: Effect on DNA damage repair in Caulobacter vibrioides lacking recA expression assessed as decrease in cell survival rate upto 1 ug/ml and measured after 2 days by agar dilution method; format: functional, organism-based; conditions: dose <= 1.0 µg/ml, time 2.0 day
Caulobacter vibrioides [11] = experiment: Effect on DNA damage repair in Caulobacter vibrioides lacking uvrA expression and expressing Gam-GFP reporter system assessed as fold increase in double stranded break by measuring Gam localization in cells at 0.5 ug/ml and measured after 2 hrs by fluorescence analysis; format: functional; conditions: dose 0.5 µg/ml
Caulobacter vibrioides [12] = experiment: Effect on DNA damage repair in Caulobacter vibrioides lacking recF expression assessed as decrease in cell survival rate upto 1 ug/ml and measured after 2 days by agar dilution method; format: functional, organism-based; conditions: dose <= 1.0 µg/ml, time 2.0 day
Caulobacter vibrioides [13] = experiment: Effect on DNA damage repair in Caulobacter vibrioides lacking recN expression assessed as decrease in cell survival rate upto 1 ug/ml and measured after 2 days by agar dilution method; format: functional, organism-based; conditions: dose <= 1.0 µg/ml, time 2.0 day
Caulobacter vibrioides [14] = experiment: Effect on DNA damage repair in Caulobacter vibrioides lacking addAB expression assessed as decrease in cell survival rate upto 1 ug/ml and measured after 2 days by agar dilution method; format: functional, organism-based; conditions: dose <= 1.0 µg/ml, time 2.0 day
Caulobacter vibrioides [15] = experiment: Effect on DNA damage repair in Caulobacter vibrioides lacking mutL expression assessed as decrease in cell survival rate upto 1 ug/ml and measured after 2 days by agar dilution method; format: functional, organism-based; conditions: dose <= 1.0 µg/ml, time 2.0 day
Method in brief: (§2)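 Survival of Caulobacter wild type, ΔmutL and ΔalkB strains was tested across increasing drug doses. Cultures were serially diluted and spotted, and growth was scored along the dilution series. At least three independent experiments were run per strain, with mean and SEM of all repeats plotted.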

Caulobacter vibrioides [16] = experiment: Induction of DNA damage in Caulobacter vibrioides assessed as accumulation of SOS-induced YFP at 0.5 ug/ml incubated upto 2 hrs by fluorescence microscopy; format: functional, organism-based; conditions: dose 0.5 µg/ml
Caulobacter vibrioides [17] = experiment: Effect on DNA damage repair in Caulobacter vibrioides lacking uvrA expression assessed as decrease in cell survival rate upto 1 ug/ml and measured after 2 days by agar dilution method; format: functional, organism-based; conditions: dose <= 1.0 µg/ml, time 2.0 day
Caulobacter vibrioides [18] = experiment: Effect on DNA damage repair in Caulobacter vibrioides lacking alkB expression assessed as decrease in cell survival rate upto 1 ug/ml and measured after 2 days by agar dilution method; format: functional, organism-based; conditions: dose <= 1.0 µg/ml, time 2.0 day; method in brief: as §2
Caulobacter vibrioides [19] = experiment: Effect on DNA damage repair in Caulobacter vibrioides expressing Gam-GFP reporter system assessed as increase in double stranded break by measuring Gam localization in cells at 0.5 ug/ml and measured after 2 hrs by fluorescence analysis; format: functional; conditions: dose 0.5 µg/ml
Method in brief: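 Wild-type Caulobacter carrying a Gam-GFP reporter; after drug treatment, cells imaged by fluorescence microscopy and percentage of cells with Gam-GFP foci scored ([…] cells). Three independent experiments; mean and SD reported.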

Caulobacter vibrioides [20] = experiment: Effect on DNA damage repair in Caulobacter vibrioides lacking recR expression assessed as decrease in cell survival rate upto 1 ug/ml and measured after 2 days by agar dilution method; format: functional, organism-based; conditions: dose <= 1.0 µg/ml, time 2.0 day
Caulobacter vibrioides [21] = experiment: Effect on DNA damage repair in Caulobacter vibrioides expressing Gam-GFP reporter system assessed as increase in double stranded break by measuring Gam localization in cells at 25 to 50 ug/ml and measured after 2 hrs by fluorescence analysis; format: functional, organism-based; conditions: dose 25-50 µg/ml
Caulobacter vibrioides [22] = experiment: Effect on DNA damage repair in Caulobacter vibrioides assessed as fold change as increase in rifampicin resistance colonies at 2 ug/ml incubated for 0.5 hrs followed by culture in new media and treated with rifampicin and measured after 48 hrs by colony formation assay; format: functional; conditions: dose 2 µg/ml
Method in brief: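 Caulobacter cells exposed to drug; rifampicin-resistant colony counts expressed as fold change relative to untreated control (no DNA damage). Three independent experiments; mean and SD reported.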

Caulobacter vibrioides [23] = experiment: Effect on DNA damage repair in Caulobacter vibrioides lacking recN expression and expressing Gam-GFP reporter system assessed as fold increase in double stranded break by measuring Gam localization in cells at 2 ug/ml and measured after 2 hrs by fluorescence analysis; conditions: dose 2 µg/ml
Caulobacter vibrioides [24] = experiment: Effect on DNA damage repair in Caulobacter vibrioides lacking uvrA expression and expressing Gam-GFP reporter system assessed as fold increase in double stranded break by measuring Gam localization in cells at 1 ug/ml and measured after 2 hrs by fluorescence analysis; format: functional; conditions: dose 1 µg/ml
Caulobacter vibrioides [25] = experiment: Induction of DNA damage in Caulobacter vibrioides assessed as accumulation of SOS-induced YFP at 1 ug/ml incubated upto 2 hrs by fluorescence microscopy; format: functional, organism-based; conditions: dose 1.0 µg/ml
Caulobacter vibrioides [26] = experiment: Effect on DNA damage repair in Caulobacter vibrioides expressing Gam-GFP reporter system assessed as increase in double stranded break by measuring Gam localization in cells at 2 ug/ml and measured after 2 hrs by fluorescence analysis; format: functional; conditions: dose 2 µg/ml
Method in brief: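 Wild-type Caulobacter carrying a Gam-GFP reporter was drug-treated and imaged by fluorescence microscopy. The readout was the percentage of cells with Gam-GFP foci, counting […] cells. Mean and SD are from three independent experiments.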

Structure (SMILES) | ΔTm [1] [°C] | ΔTm [2] [°C] | ΔTm [3] [°C] | ΔTm [4] [°C] | Activity (Caulobacter vibrioides [5]) | fold change (FC) (Caulobacter vibrioides [6]) | Activity (Caulobacter vibrioides [7]) | Activity (Caulobacter vibrioides [8]) | Activity (Caulobacter vibrioides [9]) | Activity (Caulobacter vibrioides [10]) | Activity (Caulobacter vibrioides [11]) [%] | Activity (Caulobacter vibrioides [12]) | Activity (Caulobacter vibrioides [13]) | Activity (Caulobacter vibrioides [14]) | Activity (Caulobacter vibrioides [15]) | Activity (Caulobacter vibrioides [16]) | Activity (Caulobacter vibrioides [17]) | Activity (Caulobacter vibrioides [18]) | Activity (Caulobacter vibrioides [19]) [%] | Activity (Caulobacter vibrioides [20]) | other results
COC(=O)c1cc(NC(=O)c2cc(NC(=O)CCCOc3cc4c(cc3OC)C(=O)N3CCC[C@H]3C=N4)cn2C)cn1C | 18.9 | 18.6 | 19.2 | 21.1 |  |  |  |  |  |  |  |  |  |  |  |  |  |  |  |  | 
COC(=O)c1cc2cc(NC(=O)c3cc(NC(=O)CCCOc4cc5c(cc4OC)C(=O)N4CCC[C@H]4C=N5)cn3C)ccc2s1 | 14 | 15.6 | 15.9 | 15.6 | Dde | 2 | Active | Active | Active | Active | 56 | Active | Active | Active | Active | Active | Active | Active | 5 | Active | 
CCn1cc(C(=O)O)c(=O)c2cc(F)c(N3CCNCC3)cc21 |  |  |  |  |  |  |  |  |  |  |  |  |  |  |  |  | Active |  |  |  | Activity (Caulobacter vibrioides [21]): Active
CO[C@@]12[C@H](COC(N)=O)C3=C(C(=O)C(C)=C(N)C3=O)N1C[C@@H]1N[C@@H]12 [MITOMYCIN] | 12.6 | 11.5 | 11.8 | 12.8 | Dde | 2 |  |  |  | Active | 10 |  |  |  | Active | Active |  | Active | 5 |  | fold change (FC) (Caulobacter vibrioides [22]): 2.5
COC(=O)c1cc(-c2ccc(NC(=O)c3cc(NC(=O)CCCOc4cc5c(cc4OC)C(=O)N4CCC[C@H]4C=N5)cn3C)cc2)cn1C | 15.7 | 16.3 | 17.4 | 18.5 | Dde |  | Active | Active | Active | Active |  | Active | Active | Active | Active |  | Active | Active |  | Active | fold change (FC) (Caulobacter vibrioides [23]): 2; Activity (Caulobacter vibrioides [24]): 40%; Activity (Caulobacter vibrioides [25]): Active; Activity (Caulobacter vibrioides [26]): 5%
COS(C)(=O)=O |  |  |  |  |  |  |  |  |  |  |  |  |  |  |  |  | Active |  |  |  | 
